Screens (PubChem BioAssay)
Platelet DG rel – modulates dense granule release in human platelets | human platelet-rich plasma, SFLLRN dense granule ATP release, luminescence | inhibition, %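 (compounds screened at 7.5 µM in platelet-rich plasma)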 | 300,000 compounds, 0.22% hits | AID 1663;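 active = mean replicate score, as percent of positive control, at or above 50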
STAT1 blocker – STAT1 signaling inhibition | inhibition, % at 5.5 µM | 200,000 compounds, 0.35% hits | NIH 3T3 STAT1-luciferase reporter, IFN-gamma, luminescence;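 active = inhibition above a set limit, the mean inhibition across all tested compounds plus 3 SD, cut at about 34% in these data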;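 also: 0% = IFN-gamma with DMSO and 100% = IFN-gamma with 300 µM nifuroxazide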
STAT3 inh-1 – STAT3 signaling inhibition. U3A cells, IL-6 STAT3-luciferase reporter, luminescence; host cell line lacks STAT1. 190,000 compounds, 0.89% hits. inhibition, % at 5.5 µM. AID 862;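 active = inhibition above the mean inhibition across all screened compounds plus 3 SD, cut at about 44% in these data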;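 also: 0% = DMSO only wells and 100% = 100 µM nifuroxazide control wells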
Lipid droplet – modulators of hepatic lipid droplet formation | inhibition, % at 6.5 µM | 240,000 compounds, 0.4% hits | AML12 mouse hepatocytes, oleate lipid droplets, BODIPY imaging | AID 1656;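 active = lipid droplet intensity inhibited by at least 50%, with more than 500 cells counted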
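Material: mouse AML12 hepatocyte cell line, fixed after treatment; Timing: compound with oleate, overnight; Technique: high-content imaging of BODIPY-stained droplets and DAPI nuclei; Probe or stimulus: oleate, 100 µM final; Dosing: compound at 6.5 µM only.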
TAG inh – reduces triacylglycerol accumulation in H9c2 cells; Nile Red lipid (TAG) fluorescence; cells loaded with 200 µM oleic acid; inhibition, % at 12.5 µM; 230,000 compounds, 0.66% hits;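 active = pattern-corrected inhibition of lipid staining of at least 50% with the nuclear-stain viability signal not falling by more than 50%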;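 also: 0% = DMSO wells and 100% = triacsin C control wells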
PPC-1+TRAIL kill – compounds killing PPC-1 cancer cells with TRAIL present (potentiator screen, no TRAIL-free arm); 220,000 compounds, 0.41% hits; PPC-1 cells + TRAIL, ATPLite viability luminescence; cell killing (% activity), % at 4 µM or 5 µM;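 active = cell killing above 50% in the first pass at 4 µM, then a duplicate retest at 5 µM averaging 50% or more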;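 also: plate controls were cells with TRAIL plus DMSO for no effect and medium-only wells lacking cells for full effect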
STAT3 inh-2 – confirmation of STAT3 signaling inhibitors. shares compounds with STAT3 inh-1. U3A cells, IL-6 STAT3 luciferase reporter, luminescence; cell line lacks STAT1. inhibition, % at 5.7 µM. AID 1265. 1,200 compounds, 45% hits;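 active = inhibition above the hit cutoff computed for the primary STAT3 screen, cut at about 44% in these data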;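 also: 0% = IL-6 plus DMSO and 100% = IL-6 plus nifuroxazide control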
NFkB inh 2 – counter-screen for STAT3 inhibitors: NF-kappaB inhibition; shares compounds with STAT3 inh-1; HEK293T NF-kB luciferase reporter, TNF-alpha induced; inhibition, % at 5.7 µM; 1,200 compounds, 36% hits; AID 1308;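 active = inhibition above the mean of solvent-only control wells plus 3 SD, cutoff set per campaign, cut at about 13% in these data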;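 also: 0% = TNF-alpha with DMSO and 100% = TNF-alpha with MG high control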
STAT1 inh 2 – inhibits STAT1, counter-screen to STAT3 inhibitors; shares compounds with STAT3 inh-1; NIH 3T3 STAT1-luciferase reporter, IFN-gamma induced, luminescence; inhibition, % at 5.7 µM; 1,200 compounds, 27% hits; AID 1317;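 active = inhibition above the mean plus 3 SD of solvent-only control wells, limit set per screening run, cut at about 16% in these data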;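 also: 0% = DMSO with IFN-gamma and 100% = nifuroxazide control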
* marks the source's active call; other numbers are inactive results; . = no result given. A selection: hits, their analogues and other compounds. The true share with any hit is near 1.5%.

SMILES | Platelet DG rel | STAT1 blocker | STAT3 inh-1 | Lipid droplet | TAG inh | PPC-1+TRAIL kill | STAT3 inh-2 | NFkB inh 2 | STAT1 inh 2
COc1ccc(Nc2nc(N3CCCCC3)c3ccccc3n2)cc1 | -1 | 19 | 47* | . | -9 | 17 | 49* | 5 | 27*
CN(C)CCn1c(=O)n(Cc2ccccc2)c(=O)c2c3c(sc21)CCCCC3 | 4 | . | . | 2 | . | . | . | . | .
COc1cccc(-c2nnc(-c3ccc(C)o3)o2)c1 | 8 | -9 | 55* | 8 | 9 | 44 | 32 | -9 | -67
C=CCn1c(C)cc(C(=O)CSc2nc3ccccc3[nH]2)c1C | -5 | 30 | 99* | . | . | 29 | 61* | 15* | -64
CCc1ccccc1Nc1ncnc2ccccc12 | 9 | . | . | -6 | . | . | . | . | .
COc1ccc(C(=O)N2CCN(c3ccc([N+](=O)[O-])c(NCCc4ccc(OC)c(OC)c4)c3)CC2)cc1 | -6 | 26 | 70* | -40 | . | 38 | 87* | 42* | 29*
CC(CCCC(C)(C)O)NC(=O)c1cc(COc2ccc3ncccc3c2)on1 (stereo unspecified) | 3 | 30 | 63* | 2 | -2 | 10 | 63* | 21* | 24*
COC(=O)c1ccc2c(c1)NC(=O)C1CCCN21 (stereo unspecified) | 2 | . | . | . | . | . | . | . | .
CN(C)C(=O)c1nc2ccccc2s1 | -8 | -4 | 12 | 4 | 5 | 12 | . | . | .
CC1CN(C=O)CC(C)N1CCN1C(C)CN(C=O)CC1C (stereo unspecified) | . | . | . | . | -10 | . | . | . | .
Cc1cc(Cl)c(S(=O)(=O)N2CCCCCC2)cc1OCC(=O)NC1CCCCC1 | -4 | 10 | 82* | -5 | . | 10 | 83* | 31* | 16*
O=C(Nc1cccnc1)c1ccc(CN2CCc3ccccc3C2)cc1 | 9 | 1 | 47* | . | 0 | 9 | 37 | 9 | 4
CCN(C(=O)CSc1nnc(-c2cccc(F)c2)n1N)c1c(N)n(Cc2ccccc2)c(=O)[nH]c1=O | . | . | . | . | 1 | . | . | . | .
CS(=O)(=O)N1CCc2cc(-c3csc(NC(=O)Cc4ccccc4)n3)ccc21 | 3 | 8 | 53* | 1 | . | 14 | 46* | 6 | 7
CC1(C(=O)NS(=O)(=O)C2CC2)CCCN(C(=O)c2cccc(OC(F)(F)F)c2)C1 (stereo unspecified) | . | . | . | . | -5 | . | . | . | .
O=C(Nc1ccccc1)c1cc(C2CCCCN2S(=O)(=O)Cc2cccc(C(F)(F)F)c2)on1 (stereo unspecified) | . | . | . | . | -8 | . | . | . | .
Cc1ccc(NC(=O)c2cnn(-c3ccccc3)c2C)cc1 | 13 | . | . | 14 | . | . | . | . | .
COc1ccc(NC(=O)c2cc(-c3cc(F)ccc3OCC3CCCO3)n[nH]2)c(C)c1 (stereo unspecified) | . | . | . | . | 16 | . | . | . | .
Cc1cc(=O)oc(C)c1C(=O)NCCNC(=O)c1c(C)cc(=O)oc1C | 85* | -2 | 3 | 0 | -8 | 22 | . | . | .
FC(F)(F)c1cnc(-c2cnc(-c3ccncc3)nc2)c(Cl)c1 | 16 | -45 | 21 | 6 | -27 | 13 | . | . | .
COC(=O)CCC1(C(N)=O)CCC(=O)c2ccccc21 (stereo unspecified) | . | . | . | . | 1 | . | . | . | .
CC(C)[C@H](NC(=O)c1ccc(Cl)cc1)C(=O)OCC(=O)N1CCN(c2ccccc2)CC1 | . | . | . | . | -26 | . | . | . | .
O=c1c2ccccc2nc(N/N=C/c2c(O)ccc3ccccc23)n1O | 14 | 8 | 46* | -42 | 49 | 21 | -9 | 21* | -2
NC(c1csc(NC(=O)c2cccc(OC(F)(F)F)c2)n1)c1ccccc1Cl (stereo unspecified) | . | . | . | . | 13 | . | . | . | .
COC(=O)CC1C(=O)NCCN1C(=O)NC1CCCCC1 (stereo unspecified) | 1 | -1 | 6 | . | -1 | 14 | . | . | .
SMILES | Platelet DG rel | STAT1 blocker | STAT3 inh-1 | Lipid droplet | TAG inh | PPC-1+TRAIL kill | STAT3 inh-2 | NFkB inh 2 | STAT1 inh 2
Cc1ccc(C(=O)Nc2nnc(SCC(=O)N3CCCc4ccccc43)s2)cc1 | 7 | 20 | 62* | 1 | -2 | 95* | 71* | 56* | 49*
COc1ccc(-c2cc(C)nc3c(-c4ccccc4)cnn23)cc1 | 2 | -72 | 51* | . | -52 | 28 | -18 | -38 | -183
c1ccc(C2Nc3ccccc3-c3nc4ccccc4n32)cc1 (stereo unspecified) | -3 | -2 | 10 | 4 | 25 | -5 | . | . | .
Cc1ccc(NC(=O)c2cc(C)n(-c3ccccc3)c2C)cc1 | 3 | 39* | 88* | -30 | -5 | 77* | . | . | .
COc1ccccc1N1CCN(c2ccc(-c3ccccc3)nn2)CC1 | 54* | -15 | 67* | -1 | . | 37 | 41 | 18* | -65
CC(Sc1nnc(C(C)Oc2ccccc2F)o1)C(=O)NCc1ccc2c(c1)OCO2 (stereo unspecified) | . | . | . | . | -27 | . | . | . | .
Cc1ccccc1NC(=O)c1c(C)[nH]c(=S)c(C#N)c1-c1ccco1 | -10 | -11 | -6 | 5 | . | 60* | . | . | .
Clc1ccc(CSc2nnc(Cn3cnc4ccccc43)o2)cc1 | -2 | 12 | 63* | -35 | -12 | -3 | 45* | 12 | 8
COc1ccc2nc(NC(=S)N(C)C)sc2c1 | 2 | -77 | 44* | 14 | . | 35 | 21 | -48 | -165
Cc1nn(C)c(Cl)c1NC(=O)OCc1ccc(Cl)cc1Cl | -2 | 21 | 51* | . | . | 7 | 36 | 8 | 5
Cc1cc(Cl)c(S(=O)(=O)N2CCSCC2)cc1OCC(=O)NC1CCCCC1 | -3 | 3 | 67* | 6 | -22 | -1 | 67* | 15* | 10
CCCn1c(CN(C)Cc2ccccc2)nc2c1c(=O)n(C)c(=O)n2C | -3 | 20 | 46* | -13 | -156 | 6 | 29 | 4 | 14
COc1ccc2c(c1)C(=O)C1(CC2)OC1c1cccnc1 (stereo unspecified) | . | . | . | . | 3 | . | . | . | .
Cc1ccc(NC(=O)c2ccc(CN3CCc4ccccc4C3)cc2)cc1 | 3 | -2 | 71* | . | -21 | 26 | 67* | 18* | -8
CCN(CC)c1ccc(/C=N/NC(=O)c2ccoc2C)c(O)c1 | 117* | . | . | 2 | 50 | 41 | . | . | .
O=C(Nc1cccnc1)C1Cc2c(-c3ccco3)ccnc2O1 (stereo unspecified) | . | . | . | . | 2 | . | . | . | .
